What was measured:
[1] = Lethality was evaluated after 0.5 hr in pentylenetetrazole test in mice at a dose of 120 mg/kg; assay type: ADME, organism-based; set-up: dose 120 mg/kg; conditions: mouse, in vivo
Procedure, shortened: (§1)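 Male NMRI mice (18-25 g) got compound ip at 119 mg/kg in DMSO (2 mL/kg). At 30 min or 3 h after dosing, pentylenetetrazole in saline was given sc at 85 or 120 mg/kg. Mice were caged singly and watched for 30 min, noting clonic and tonic seizures and deaths. Lethality is given as a percentage.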

Mus musculus [2] = experiment: Tonic seizures was evaluated after 0.5 hr in strychnine test in mice at a dose of 119 mg/kg; assay type: functional
Procedure, shortened: (§2)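 Male NMRI mice (18-25 g) were dosed ip at 119 mg/kg in DMSO (2 mL/kg). At 30 min or 3 h, strychnine chlorhydrate in saline was given sc (1.2 mg/mL, 1 mL/kg). Mice were observed individually for 30 min, with tonic seizures and lethality recorded as percent of animals.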

[3] = Lethality was evaluated after 0.5 hr in strychnine test in mice at a dose of 119 mg/kg; assay type: ADME, organism-based; set-up: dose 119 mg/kg; conditions: mouse, in vivo
Procedure, shortened: (§3)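 Male NMRI mice (18-25 g) got compound ip at 119 mg/kg in DMSO (2 mL/kg). At 30 min or 3 h after dosing, strychnine chlorhydrate in saline (1.2 mg/mL) was injected sc at 1 mL/kg. Mice were caged singly and observed for 30 min, recording seizure onset, tonic seizures and lethality (%).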

[4] = Lethality was evaluated after 0.5 hr in pentylenetetrazole test in mice at a dose of 85 mg/kg; assay type: ADME, organism-based; set-up: dose 85 mg/kg; conditions: mouse, in vivo; procedure, shortened: as §1
[5] = Lethality was evaluated after 3h in strychnine test in mice at a dose of 119 mg/kg; assay type: ADME, organism-based; set-up: dose 119 mg/kg; conditions: mouse, in vivo; procedure, shortened: as §3
[6] = Lethality was evaluated after 3h in 3-mercaptopropionic acid test in mice at a dose of 119 mg/kg; assay type: ADME, organism-based; set-up: dose 119 mg/kg; conditions: mouse, in vivo
Procedure, shortened: (§4)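 Male NMRI mice (18-25 g, bred in-house) got test compound ip at 119 mg/kg, dissolved in DMSO and given at 2 mL/kg. At 30 min or 3 h after dosing, 3-mercaptopropionic acid in saline was injected ip at 40 mg/kg. Deaths were recorded and reported as percent lethality.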

Mus musculus [7] = experiment: Tonic seizures was evaluated after 3h in strychnine test in mice at a dose of 119 mg/kg; assay type: functional; procedure, shortened: as §2
Mus musculus [8] = experiment: Clonic seizures was evaluated after 0.5 hr in 3-mercaptopropionic acid test in mice at a dose of 119 mg/kg; assay type: functional
Procedure, shortened: (§5)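 Male NMRI mice (18-25 g). Test compound dissolved in DMSO, given ip at 2 mL/kg. Convulsant given 30 min or 3 h later: pentylenetetrazole (85 or 120 mg/kg) sc in saline, or 3-mercaptopropionic acid 40 mg/kg ip in saline. Mice caged singly and watched 30 min. Clonic and tonic seizures and deaths counted, expressed as % of animals.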

Mus musculus [9] = experiment: Tonic seizures was evaluated after 0.5 hr in pentylenetetrazole test at a dose of 85 mg/kg; assay type: functional
Procedure, shortened: (§6)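 Male NMRI mice (18-25 g) were dosed ip at 119 mg/kg in DMSO (2 mL/kg). At 30 min or 3 h, pentylenetetrazole in saline was given sc at 85 or 120 mg/kg (the convulsant dose named in each line). Mice were observed individually for 30 min, with clonic and tonic seizures and deaths noted as percent of animals.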

[10] = Lethality was evaluated after 0.5 hr in 3-mercaptopropionic acid test in mice at a dose of 119 mg/kg; assay type: ADME, organism-based; set-up: dose 119 mg/kg; conditions: mouse, in vivo; procedure, shortened: as §4
Mus musculus [11] = experiment: Clonic seizures was evaluated after 3h in 3-mercaptopropionic acid test in mice at a dose of 119 mg/kg; assay type: functional; procedure, shortened: as §5
[12] = Lipophilicity value was evaluated; assay type: physicochemical; conditions: RP-HPLC
Procedure, shortened: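 Lipophilicity by RP-HPLC on a C18 column at 1.0 mL/min. Mobile phases were 10-50% […] with 50-90% 0.01 M phosphate buffer pH 7.4. Triplicate runs per eluent. log k_o extrapolated from at least four eluent compositions. ClogP also calculated.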

[13] = Lethality was evaluated after 3h in pentylenetetrazole test in mice at a dose of 85 mg/kg; assay type: ADME, organism-based; set-up: dose 85 mg/kg; conditions: mouse, in vivo; procedure, shortened: as §1
Mus musculus [14] = experiment: Tonic seizures was evaluated after 3h in pentylenetetrazole test at a dose of 85 mg/kg; assay type: functional; procedure, shortened: as §6
Mus musculus [15] = experiment: Tonic seizures was evaluated after 3h in 3-mercaptopropionic acid test in mice at a dose of 119 mg/kg; assay type: functional
Procedure, shortened: (§7)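 Male NMRI mice (18-25 g) received test agent ip at 119 mg/kg, dissolved in DMSO, 2 mL/kg. 40 mg/kg 3-mercaptopropionic acid in saline was injected ip 30 min or 3 h later. Percentage of animals with tonic seizures was recorded.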

Mus musculus [16] = experiment: Clonic seizures was evaluated after 0.5 hr in pentylenetetrazole test in mice at a dose of 85 mg/kg; assay type: functional
Mus musculus [17] = experiment: Tonic seizures was evaluated after 0.5 hr in pentylenetetrazole test at a dose of 120 mg/kg; assay type: functional; procedure, shortened: as §6
Mus musculus [18] = experiment: Compound was tested for anticonvulsant activity in maximal electroshock seizure(MES) test after 30 min upon intraperitoneal administration to mice; assay type: functional; conditions: ip, 0.5 h
Procedure, shortened: (§8)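 Male OF1 mice (15-25 g), free access to water only during testing. Compound given ip and maximal electroshock applied at 30 min or 3 h. Typically 8-10 mice per compound, dose and time point. Screening at initial 0.4 mmol/kg, scored as protected/tested.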

Mus musculus [19] = experiment: Clonic seizures was evaluated after 0.5 hr in pentylenetetrazole test in mice at a dose of 120 mg/kg; assay type: functional; procedure, shortened: as §5
Mus musculus [20] = experiment: Compound was tested for anticonvulsant activity in maximal electroshock seizure(MES) test after 3 hours upon intraperitoneal administration to mice; assay type: functional; conditions: ip; procedure, shortened: as §8
Mus musculus [21] = experiment: Tonic seizures was evaluated after 0.5 hr in 3-mercaptopropionic acid test in mice at a dose of 119 mg/kg; assay type: functional; procedure, shortened: as §7
Mus musculus [22] = experiment: Clonic seizures was evaluated after 3h in pentylenetetrazole test in mice at a dose of 85 mg/kg; assay type: functional

Structure (SMILES): O=C(CNC(=O)OCc1ccccc1)NCc1ccccc1
- Lethality [1]: 50%
- Tonic seizures (Mus musculus [2]): 33%
- Lethality [3]: 17%
- Lethality [4]: 22%
- Lethality [5]: 80%
- Lethality [6]: 30%
- Tonic seizures (Mus musculus [7]): 80%
- Clonic seizures (Mus musculus [8]): 83%
- Tonic seizures (Mus musculus [9]): 0%
- Lethality [10]: 0%
- Clonic seizures (Mus musculus [11]): 100%
- Log Ko [12]: 3.5
- Lethality [13]: 60%
- Tonic seizures (Mus musculus [14]): 70%
- Tonic seizures (Mus musculus [15]): 0%
- Clonic seizures (Mus musculus [16]): 67%
- Tonic seizures (Mus musculus [17]): 0%
- ED50 (Mus musculus [18]): 4.8 mg/kg
- Clonic seizures (Mus musculus [19]): 83%
- ED50 (Mus musculus [20]): 11.6 mg/kg
- Tonic seizures (Mus musculus [21]): 17%
- Clonic seizures (Mus musculus [22]): 80%
